Experimental data published in ChEMBL document CHEMBL5252546, “Salutaxel, a Conjugate of Docetaxel and a Muramyl Dipeptide (MDP) Analogue, Acts as Multifunctional Prodrug That Inhibits Tumor Growth and Metastasis” (J Med Chem, 2018).
Activity calls are given as the source filed them. The rule behind the calls is not given here.

Legend:
4T1 [1] = test: Antitumor activity against mouse 4T1 cells implanted in BALB/c mouse assessed as decrease in lung metastasis at 5.7 mg/kg,iv administrated once per week for 4 weeks in presence of compound 5b by H and E staining based assay; format: functional, organism-based
Method in brief: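 BALB/c mice bearing orthotopic mammary fat pad 4T1 tumors, dosed iv weekly for 4 weeks with saline vehicle as control. Lung sections stained with hematoxylin and eosin and examined by light microscopy at 40× for metastasis, inflammatory infiltration and alveolar wall thickening.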

[2] = AUC (0-t) in rat at 4 mg/kg,iv measured upto 24 hrs; format: ADME, organism-based; set-up: time < 24 hrs, dose 4 mg/kg, route iv; conditions: in vivo
Method in brief: (§1)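 Single iv dose: rats 2, 4 or 8 mg/kg by intravenous injection; Beagle dogs 1, 2 or 4 mg/kg by intravenous infusion. Plasma concentration–time data were analysed by sex and pooled. Reported parameters: Cmax, Tmax, AUC0−t, AUC0−∞, MRT0−∞, t1/2, CL, Vss, given as mean ± SD.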

4T1 [3] = test: Antitumor activity against mouse 4T1 cells implanted in BALB/c mouse assessed as decrease in serum TIMP-1 level at 5 mg/kg,iv administrated once per week for 4 weeks by ELISA; format: functional, organism-based
Method in brief: (§2)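 4T1 fat-pad model in BALB/c mice, iv 5–20 mg/kg once weekly for 4 weeks, with vehicle and naive groups; serum MMP9, TIMP-1, IL-6 and S100A9 measured by mouse ELISA kits.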

[4] = Prodrug conversion in mouse tumor implanted with mouse 4T1 cells assessed as MRT of docetaxel at 4 mg/kg,iv measured upto 72 hrs; format: ADME, organism-based, Neoplasm; conditions: in vivo
[5] = Toxicity in Beagle dog assessed as decrease in blood pressure at 1 to 4 mg/kg,iv measured after 1 to 4 hrs; format: organism-based, Canis lupus familiaris; conditions: in vivo, dose lower 1 mg/kg, time lower 1 hrs, dose upper 4 mg/kg, time upper 4 hrs
[6] = Drug metabolism in rat feces assessed as metabolite docetaxel formation at 4 mg/kg,iv measured after 24 hrs; format: ADME, organism-based; conditions: in vivo
[7] = Stability in monkey plasma assessed as compound remaining at 40 uM incubated for 6 hrs; format: ADME, cell-free, Macaca mulatta; conditions: rhesus monkey
[8] = Stability in rat plasma assessed as compound remaining at 1 uM incubated for 6 hrs; format: ADME, cell-free
[9] = Drug excretion in rat urine at 4 mg/kg,iv measured upto 72 hrs; format: ADME, organism-based; conditions: read-out: Drug excretion
[10] = Volume of distribution at steady state in female rat at 8 mg/kg,iv measured upto 24 hrs; format: ADME, organism-based; conditions: in vivo, read-out: Vdss
4T1 [11] = test: Antitumor activity against mouse 4T1 cells xenografted with BALB/c mouse assessed as reduction lung metastatic nodules at 5 to 20 mg/kg,iv administrated once per week for 4 weeks; format: functional, organism-based; conditions: dose 5-20 mg/kg
Method in brief: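 4T1 cells injected into the mammary fat pad of BALB/c mice; iv saline vehicle or 5, 10 or 20 mg/kg once weekly for 4 weeks; body weight, tumour volume, tumour weight, lung metastatic nodule count and metastasis score recorded; n = 10, mean ± SEM, ANOVA and Student's t test.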

[12] = Toxicity in male Sprague-Dawley rat assessed as testicular atrophy at 2 to 8 mg/kg,iv measured upto 24 hrs; format: organism-based; conditions: in vivo, dose 2-8 mg/kg
4T1 [13] = test: Antitumor activity against mouse 4T1 cells implanted in BALB/c mouse assessed as decrease in IL-1beta mRNA expression in lung at 20 mg/kg,iv administrated qd for 2 days by qRT-PCR analysis; format: functional, organism-based; conditions: time 2.0 day
Method in brief: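 Day 19 after 4T1 implantation, mice randomised into five groups; iv vehicle or 20 mg/kg plus ip C12-iE-DAP (50 μg/mouse) and MDP (100 μg/mouse) once daily for 2 days; killed after 48 h; lung mRNA for MMP8, MMP9, PROK2, S100A8, S100A9 and IL-1β by qPCR; mean ± SEM.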

[14] = Drug distribution in rat adrenal gland at 4 mg/kg,iv measured by 0.25 hrs; format: ADME, organism-based; conditions: in vivo
Method in brief: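 Rats received 4 mg/kg iv. Parent drug and released docetaxel were assayed in tissues and plasma from the first sampling at 0.25 h to 24 h. The lower limit of quantitation was 200 ng/g.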

[15] = Clearance in male Beagle dog at 1 mg/kg,iv measured upto 24 hrs; format: ADME, organism-based, Canis lupus familiaris; conditions: in vivo
Method in brief: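 Beagle dogs were given a single iv infusion at 1, 2 or 4 mg/kg. Plasma parent drug and released docetaxel were followed over time. Cmax, Tmax, AUC, MRT, t1/2, CL and Vss were reported by sex and for all dogs combined.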

[16] = Cmax in female rat at 4 mg/kg,iv measured upto 24 hrs; format: ADME, organism-based; set-up: time < 24 hrs, dose 4 mg/kg, route iv; conditions: in vivo
Method in brief: (§3)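 Rats were given a single iv injection at 2, 4 or 8 mg/kg. Plasma parent drug and released docetaxel were followed over time. Cmax, Tmax, AUC, MRT, t1/2, CL and Vss were reported for males, females and all animals combined.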

4T1 [17] = test: Antitumor activity against mouse 4T1 cells implanted in BALB/c mouse assessed as decrease in serum TIMP-1 level at 20 mg/kg,iv administrated once per week for 4 weeks by ELISA; format: functional, organism-based; method in brief: as §2
4T1 [18] = test: Antitumor activity against mouse 4T1 cells implanted in BALB/c mouse assessed as increase in lung NOD1 expression level at 5 to 20 mg/kg,iv administrated once per week for 4 weeks by western blot assay; format: functional, organism-based; conditions: dose 5-20 mg/kg
Method in brief: (§4)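 4T1 fat-pad model in BALB/c mice, iv once weekly for 4 weeks; MMP9, MMP2 and NOD1 in spleen, lung and tumour by western blot, β-actin loading control; bands averaged over five mice per group, representative of two independent experiments.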

[19] = Tmax in female rat at 2 mg/kg,iv measured upto 24 hrs; format: ADME, organism-based; conditions: in vivo
[20] = Toxicity in Beagle dog assessed as effect on respiratory frequency at 1 to 4 mg/kg,iv; format: organism-based, Canis lupus familiaris; conditions: in vivo, dose 1-4 mg/kg
[21] = Tmax in female rat at 8 mg/kg,iv measured upto 24 hrs; format: ADME, organism-based; conditions: in vivo
[22] = Toxicity in Beagle dog assessed as maximal non-toxic dose at iv administration; format: organism-based, Canis lupus familiaris; conditions: in vivo, read-out: MNTD
[23] = Cmax in mouse tumor implanted with mouse 4T1 cells at 10 mg/kg,iv measured upto 72 hrs; format: ADME, organism-based, Neoplasm; set-up: time < 72 hrs, dose 10 mg/kg, route iv
Method in brief: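 BALB/c mice carried 4T1 cells implanted in the mammary fat pad and received a single iv dose of 10 mg/kg. Parent drug and released docetaxel were assayed in plasma and tumor tissue up to 72 h. Parameters came from noncompartmental analysis, n = 6, mean ± SD.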

[24] = Clearance in male rat at 8 mg/kg,iv measured upto 24 hrs; format: ADME, organism-based; conditions: in vivo; method in brief: as §3
4T1 [25] = test: Antitumor activity against mouse 4T1 cells implanted in BALB/c mouse assessed as increase in spleen NOD1 expression level at 5 to 20 mg/kg,iv administrated once per week for 4 weeks by western blot assay; format: functional, organism-based; conditions: dose 5-20 mg/kg; method in brief: as §4
[26] = AUC (0-infinity) in female rat at 2 mg/kg,iv measured upto 24 hrs; format: ADME, organism-based; set-up: time < 24 hrs, dose 2 mg/kg, route iv; conditions: in vivo; method in brief: as §1
[27] = MRT (0 to infinity) in Beagle dog at 1 mg/kg,iv measured upto 24 hrs; format: ADME, organism-based, Canis lupus familiaris; conditions: in vivo
[28] = Toxicity in BALB/c mouse xenografted with human MDA-MB-231 cells assessed as side effects at 10 mg/kg,iv administrated once per week for 3 weeks; format: organism-based; conditions: in vivo, 504 h
[29] = Toxicity in Beagle dog assessed as facial swelling at 3 to 18 mg/kg,iv measured upto 24 hrs; format: organism-based, Canis lupus familiaris; conditions: in vivo, dose 3-18 mg/kg

With `CC(=O)O[C@@]12CO[C@@H]1C[C@H](O)[C@@]1(C)C(=O)[C@H](O)C3=C(C)[C@@H](OC(=O)[C@H](O)[C@@H](NC(=O)OC(C)(C)C)c4ccccc4)C[C@@](O)([C@@H](OC(=O)c4ccccc4)[C@H]21)C3(C)C` [DOCETAXEL ANHYDROUS] as the compound, how does the Activity (4T1 [1]) read?
The Activity was “Active”.

Which results are given for `CC(=O)O[C@@]12CO[C@@H]1C[C@H](O)[C@@]1(C)C(=O)[C@H](O)C3=C(C)[C@@H](OC(=O)[C@H](OC(=O)CCC(=O)NCCCC[C@H](NC(=O)CC[C@@H](NC(=O)[C@H](C)NC(=O)/C=C/c4ccc(F)cc4Cl)C(N)=O)C(=O)O)[C@@H](NC(=O)OC(C)(C)C)c4ccccc4)C[C@@](O)([C@@H](OC(=O)c4ccccc4)[C@H]21)C3(C)C`?
AUC(0-t) at 24 h [2]: 16900 ng·h/mL; Activity (4T1 [3]): Active; MRT [4]: 87.4 h; Activity [5]: Non-Toxic; Drug metabolism [6]: Metabolite_Detected; Stability [7]: Stable; Stability [8]: Stable; dose excreted at 72 h [9]: 9.38%; Vd [10]: 0.095 L/kg; Activity (4T1 [11]): Active; Activity [12]: Toxic; Activity (4T1 [13]): Active; Drug uptake [14]: Active; clearance [15]: 11.7 mL/min/kg; Cmax [16]: 30500 ng/mL; Activity (4T1 [17]): Active; Activity (4T1 [18]): Active; Tmax [19]: 4.98 min; Activity [20]: Non-Toxic; Tmax [21]: 4.98 min; NOAEL [22]: 6 mg/kg; Cmax [23]: 140 nM; clearance [24]: 2.55 mL/min/kg; Activity (4T1 [25]): Active; AUC(0-inf) [26]: 4330 ng·h/mL; MRT inf [27]: 15.2 min; Activity [28]: Non-Toxic; Activity [29]: Toxic
